Measured values from ChEMBL document CHEMBL4680175, “Sulfonamide-based ring-fused analogues for CAN508 as novel carbonic anhydrase inhibitors endowed with antitumor activity: Design, synthesis, and in vitro biological evaluation” (Eur J Med Chem, 2020).
Calls of active or inactive are those of the source. The calls are words filed in the database; no cut-off is given here.

How the values were obtained:
MDA-MB-468 [1] = test: Antiproliferative activity against human MDA-MB-468 cells measured after 48 hrs under CoCl2-induced hypoxic condition by MTT assay; format: functional, cell-based; conditions: MDA-MB-468, 48 h
MCF7 [2] = test: Antiproliferative activity against human MCF7 cells measured after 48 hrs under CoCl2-induced hypoxic condition by MTT assay; format: functional, cell-based; conditions: MCF7, 48 h
MCF7 [3] = test: Induction of cell cycle arrest in human MCF7 cells assessed as fold increase in apoptotic cells at sub-G1 phase at IC50 concentration incubated for 24 hrs by PI/RNase staining based flow cytometric analysis relative to control; format: functional
Outline: (§1)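 Cells were washed in ice-cold PBS, fixed in ice-cold 70% ethanol, treated with 100 µg/mL RNase and stained with 40 µg/mL PI. DNA content was read by flow cytometry, with sub-G1 compared against control.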

MCF7 [4] = test: Induction of apoptosis in human MCF7 cells assessed as late apoptotic cells by Annexin V-FITC/propidium iodide staining based flow cytometric analysis (reference value: 0.29 %); format: functional
OVCAR-8 = test: Antitumor activity against human OVCAR-8 cells assessed as cell growth inhibition at 10 uM incubated for 48 hrs by sulforhodamine B assay; format: functional; conditions: read-out: GI
Outline: (§2)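 NCI Drug Evaluation Branch protocol: primary single-dose screen at 10 μM across a 57-line human cancer panel. Drug exposure is 48 h. Cell growth and viability are read by sulforhodamine B assay. Data are given as a mean graph of percent growth of treated cells and reported as percentage growth inhibition (GI%).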

MCF7 [5] = test: Induction of cell cycle arrest in human MCF7 cells assessed as accumulation at G2/M phase at IC50 concentration incubated for 24 hrs by PI/RNase staining based flow cytometric analysis; format: functional; outline: as §1
MCF7 [6] = test: Antiproliferative activity against human MCF7 cells measured after 48 hrs under normoxic condition by MTT assay; format: functional, cell-based; conditions: MCF7, 48 h
K562 = test: Antitumor activity against human K562 cells assessed as cell growth inhibition at 10 uM incubated for 48 hrs by sulforhodamine B assay; format: functional; conditions: read-out: GI; outline: as §2
NCI/ADR-RES = test: Antitumor activity against human NCI/ADR-RES cells assessed as cell growth inhibition at 10 uM incubated for 48 hrs by sulforhodamine B assay; format: functional, cell-based; outline: as §2
RPMI-8226 = test: Antitumor activity against human RPMI8226 cells assessed as cell growth inhibition at 10 uM incubated for 48 hrs by sulforhodamine B assay; format: functional; conditions: read-out: GI; outline: as §2
MCF7 [7] = test: Induction of cell cycle arrest in human MCF7 cells assessed as decrease in S phase population at IC50 concentration incubated for 24 hrs by PI/RNase staining based flow cytometric analysis; format: functional; outline: as §1
OVCAR-3 = test: Antitumor activity against human OVCAR-3 cells assessed as cell growth inhibition at 10 uM incubated for 48 hrs by sulforhodamine B assay; format: functional; conditions: read-out: GI; outline: as §2
MDA-MB-468 [8] = test: Antiproliferative activity against human MDA-MB-468 cells measured after 48 hrs under normoxic condition by MTT assay; format: functional, cell-based; conditions: MDA-MB-468, 48 h

IC50 (MDA-MB-468 [1]): 11.3 µM
IC50 (MCF7 [2]): 7.73 µM
IC50 (MCF7 [6]): 2.96 µM
IC50 (MDA-MB-468 [8]): 5.38 µM
Compound: N#Cc1c(-c2ccc(F)cc2)nc2c(/N=N/c3ccc(S(N)(=O)=O)cc3)c(N)nn2c1N
fold change (FC) (MCF7 [3]): 11
Activity (MCF7 [4]): 10.89%
inhibition of growth at 10 µM (OVCAR-8): 25%
Activity (MCF7 [5]): Active
inhibition of growth at 10 µM (K562): 33%
Activity (NCI/ADR-RES): inactive
inhibition of growth at 10 µM (RPMI-8226): 60%
Activity (MCF7 [7]): Active
inhibition of growth at 10 µM (OVCAR-3): 20%
